Results on 40 compounds are retold here after PubChem BioAssay.

Structures are written as SMILES.

One test in a line: yeast TOR pathway reporter LAP4-GFP change – cell-based, cherry picks, flow cytometry, mother/daughter gates, confirmation (AID 2271).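 Further: ratio of sample to DMSO plate mean so 100% equals DMSO level.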 To be noted: S. cerevisiae LAP4-GFP strain, 3 h, measured here: daughter cell gate response, at 10 µM, stronger effect = higher value, 100 means same as DMSO control. In outline: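 System: GFP-fusion yeast strain | Input: Yeast cells seeded at OD600 of 0.2 | Technique: HT flow cytometry, GFP fluorescence channel | Read-out: % GFP response vs DMSO | Dosing: Single test-compound dose, 10 µM final | Controls: Positive rapamycin (400 ng/mL), negative DMSO | Times: 3 h treatment at 30 °C with rotation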
On to `Cc1cccn2c(=O)c(/C=C(\C#N)C(N)=O)c(N3CCN(Cc4ccc5c(c4)OCO5)CC3)nc12`, for which the GFP response relative to DMSO worked out at 103%.

`O=S(=O)(CCN(CCS(=O)(=O)C(F)(F)F)CC1CCCO1)C(F)(F)F` (stereo not given) had a GFP response relative to DMSO of 179%.

`COc1cc(NC(=O)C(C)C)ccc1NC(=O)c1cc2ccccc2o1` showed a GFP response relative to DMSO of 92.5%.

As to `COc1cc(/C=C2/N=C(c3ccccc3)OC2=O)c(F)cc1OCc1ccccc1`, the GFP response relative to DMSO is 102%.

As to `Cc1cccc(C)c1OCCOC(=O)c1n[nH]c2ccccc12`, the GFP response relative to DMSO turned out to be 93.6%.

In turn, `Cc1ccc(/C=N\NC(=O)c2cc(OCC(F)(F)F)ccc2OCC(F)(F)F)cc1` had a GFP response relative to DMSO of 91.2%.

In turn, `CCOCCCNC(=O)/C(C#N)=C/c1ccc([N+](=O)[O-])o1` came in with a GFP response relative to DMSO of 132%.

`O=c1[nH]c(CN2CCCCC2)nc2c1C1(CCCCC1)Cc1ccccc1-2` yielded a GFP response relative to DMSO of 98.7%.

With `CSC1=NC(=O)/C(=C/c2ccc(SC)cc2)S1`, the GFP response relative to DMSO came to 115%.

In the case of `COC(=O)Nc1c(-c2ccccc2)nc2ccccn12`, the GFP response relative to DMSO turned out to be 106%.

`CCCc1[nH]nc2c1C(c1ccc(O)c(OC)c1)C(C#N)=C(N)O2` (stereo not given): the GFP response relative to DMSO was 94.1%.

In turn, `CCc1ccc2c(c1)/C(=C/C(=O)c1cccs1)C(=O)N2` came in with a GFP response relative to DMSO of 156%.

Regarding `CCN(C(=O)c1ccccc1Cl)c1ccccc1`, the GFP response relative to DMSO amounted to 104%.

Compound `COCCNc1c(-c2ccc(O)cc2)nc2ccc(Cl)cn12` had a GFP response relative to DMSO of 99.2%.

`CC(C)(C)c1ccc(C(=O)N/N=C/c2cccc(Cl)c2)cc1`: the GFP response relative to DMSO stood at 101%.

`O=C(COC(=O)C1CCN(c2ccc(C(F)(F)F)cn2)CC1)Nc1cccc(F)c1` registered a GFP response relative to DMSO of 102%.

Regarding `COc1ccc(Cc2nnc(NC(=O)c3ccccc3F)s2)cc1`, the GFP response relative to DMSO was 105%.

`COC(=O)c1cccc(-n2c(CCC(=O)O)ccc2-c2cccs2)c1` showed a GFP response relative to DMSO of 103%.

As to `CC(=O)Oc1ccc(/C=c2\sc3ncnn3c2=O)cc1`, the GFP response relative to DMSO was determined as 122%.

In turn, `CCNC(=O)c1c(O)c2cccc3c2n(c1=O)CC3` came in with a GFP response relative to DMSO of 101%.

`Cc1ccc(C(=O)NNC(=S)NC(=O)c2ccco2)cc1` yielded a GFP response relative to DMSO of 117%.

Turning to `CCOC(=O)c1sc(NC(=O)CN2C(=O)c3cccc4cccc(c34)C2=O)nc1C`, the GFP response relative to DMSO amounted to 86.4%.

In the case of `Cc1ccc(NC(=O)c2ccccc2O)cc1`, the GFP response relative to DMSO is 95%.

`O=C(NCCN1CCOCC1)c1ccc(CS(=O)(=O)Cc2ccccc2F)o1` had a GFP response relative to DMSO of 99.7%.

In the case of `Cc1ccc(-n2nnnc2C(Cl)(Cl)c2nnnn2-c2ccc(C)cc2)cc1`, the GFP response relative to DMSO is 120%.

Compound `COc1ccc(CC(=O)Oc2ccccc2C)cc1` returned a GFP response relative to DMSO of 97.9%.

As for `Cc1ccc(S(=O)(=O)N(Cc2ccccc2)Cc2ccco2)cc1`, the GFP response relative to DMSO was 87.9%.

Consider `Cc1cc(NC(=O)c2cccnc2Cl)ccc1NC(=O)c1cc2ccccc2o1`, for which the GFP response relative to DMSO came out at 101%.

Regarding `Cc1ccc(NC(=O)CCCSc2nc3ccccc3[nH]2)cc1`, the GFP response relative to DMSO came out at 98.2%.

In turn, `Cc1ccc(C(=O)Sc2cccccc2=O)cc1` yielded a GFP response relative to DMSO of 281%.

Turning to `COc1ccccc1-c1noc(CCC(=O)Nc2cccc(C(F)(F)F)c2)n1`, the GFP response relative to DMSO was 104%.

`Nc1cccnc1S(=O)(=O)c1ccccc1` displayed a GFP response relative to DMSO of 94.1%.

In turn, `O=C(O)CCc1ccc(-c2ccccc2)o1` registered a GFP response relative to DMSO of 138%.

The compound `Nc1nc(SCC(=O)Nc2cc(C(F)(F)F)ccc2N2CCOCC2)n[nH]1` gave a GFP response relative to DMSO of 101%.

Consider `Cc1ncc2c(n1)-c1cc(F)ccc1SC2`, for which the GFP response relative to DMSO worked out at 89.6%.

In turn, `Cc1ccc2c(c1)c(/C=C/c1cc[n+](C)cc1)c(C)n2C` yielded a GFP response relative to DMSO of 194%.

For `COc1ccc(CCNC2=C(Cl)C(=O)N(CCc3ccc(OC)c(OC)c3)C2=O)cc1OC`, the GFP response relative to DMSO is 99.3%.

For `Cc1cccc(NC(=S)NCC23C=CC(O2)C2C(=O)N(c4ccc(Cl)cc4)C(=O)C23)c1` (stereo not given), the GFP response relative to DMSO amounted to 102%.

Regarding `O=C(CSc1nnc(-c2ccccn2)n1Cc1ccccc1)N1CCOCC1`, the GFP response relative to DMSO came out at 107%.

For `COc1ccc(-c2nc(-c3ccccc3OC)no2)cc1OC`, the GFP response relative to DMSO is 99.1%.

Still in this test, the particulars now being: S. cerevisiae LAP4-GFP strain, 3 h, measured here: mother cell gate response, at 10 µM, stronger effect = higher value, 100 means same as DMSO control.
In turn, `Cc1cccn2c(=O)c(/C=C(\C#N)C(N)=O)c(N3CCN(Cc4ccc5c(c4)OCO5)CC3)nc12` had a GFP response relative to DMSO of 101%.

For the compound `O=S(=O)(CCN(CCS(=O)(=O)C(F)(F)F)CC1CCCO1)C(F)(F)F` (stereo not given), the GFP response relative to DMSO came out at 210%.

For the compound `COc1cc(NC(=O)C(C)C)ccc1NC(=O)c1cc2ccccc2o1`, the GFP response relative to DMSO worked out at 94.2%.

As to `COc1cc(/C=C2/N=C(c3ccccc3)OC2=O)c(F)cc1OCc1ccccc1`, the GFP response relative to DMSO turned out to be 98.4%.

On to `Cc1cccc(C)c1OCCOC(=O)c1n[nH]c2ccccc12`, for which the GFP response relative to DMSO was 82.8%.

`Cc1ccc(/C=N\NC(=O)c2cc(OCC(F)(F)F)ccc2OCC(F)(F)F)cc1` returned a GFP response relative to DMSO of 92.9%.

As for `CCOCCCNC(=O)/C(C#N)=C/c1ccc([N+](=O)[O-])o1`, the GFP response relative to DMSO was found to be 129%.

`O=c1[nH]c(CN2CCCCC2)nc2c1C1(CCCCC1)Cc1ccccc1-2` showed a GFP response relative to DMSO of 101%.

Compound `CSC1=NC(=O)/C(=C/c2ccc(SC)cc2)S1` registered a GFP response relative to DMSO of 134%.

Take `COC(=O)Nc1c(-c2ccccc2)nc2ccccn12`: the GFP response relative to DMSO is 105%.

Consider `CCCc1[nH]nc2c1C(c1ccc(O)c(OC)c1)C(C#N)=C(N)O2` (stereo not given), for which the GFP response relative to DMSO is 93.1%.

As for `CCc1ccc2c(c1)/C(=C/C(=O)c1cccs1)C(=O)N2`, the GFP response relative to DMSO was 171%.

`CCN(C(=O)c1ccccc1Cl)c1ccccc1` gave a GFP response relative to DMSO of 110%.

Take `COCCNc1c(-c2ccc(O)cc2)nc2ccc(Cl)cn12`: the GFP response relative to DMSO worked out at 98.3%.

Take `CC(C)(C)c1ccc(C(=O)N/N=C/c2cccc(Cl)c2)cc1`: the GFP response relative to DMSO is 102%.

On to `O=C(COC(=O)C1CCN(c2ccc(C(F)(F)F)cn2)CC1)Nc1cccc(F)c1`, for which the GFP response relative to DMSO amounted to 100%.

In the case of `COc1ccc(Cc2nnc(NC(=O)c3ccccc3F)s2)cc1`, the GFP response relative to DMSO turned out to be 101%.

As to `COC(=O)c1cccc(-n2c(CCC(=O)O)ccc2-c2cccs2)c1`, the GFP response relative to DMSO is 103%.

In turn, `CC(=O)Oc1ccc(/C=c2\sc3ncnn3c2=O)cc1` came in with a GFP response relative to DMSO of 125%.

As for `CCNC(=O)c1c(O)c2cccc3c2n(c1=O)CC3`, the GFP response relative to DMSO is 105%.

Consider `Cc1ccc(C(=O)NNC(=S)NC(=O)c2ccco2)cc1`, for which the GFP response relative to DMSO was 121%.

`CCOC(=O)c1sc(NC(=O)CN2C(=O)c3cccc4cccc(c34)C2=O)nc1C` showed a GFP response relative to DMSO of 87.6%.

As to `Cc1ccc(NC(=O)c2ccccc2O)cc1`, the GFP response relative to DMSO was found to be 99.5%.

As for `O=C(NCCN1CCOCC1)c1ccc(CS(=O)(=O)Cc2ccccc2F)o1`, the GFP response relative to DMSO came out at 98.2%.

In turn, `Cc1ccc(-n2nnnc2C(Cl)(Cl)c2nnnn2-c2ccc(C)cc2)cc1` came in with a GFP response relative to DMSO of 139%.

For `COc1ccc(CC(=O)Oc2ccccc2C)cc1`, the GFP response relative to DMSO came to 98.5%.

On to `Cc1ccc(S(=O)(=O)N(Cc2ccccc2)Cc2ccco2)cc1`, for which the GFP response relative to DMSO stood at 90.1%.

With `Cc1cc(NC(=O)c2cccnc2Cl)ccc1NC(=O)c1cc2ccccc2o1`, the GFP response relative to DMSO came out at 104%.

`Cc1ccc(NC(=O)CCCSc2nc3ccccc3[nH]2)cc1` gave a GFP response relative to DMSO of 98.2%.

Regarding `Cc1ccc(C(=O)Sc2cccccc2=O)cc1`, the GFP response relative to DMSO is 315%.

On to `COc1ccccc1-c1noc(CCC(=O)Nc2cccc(C(F)(F)F)c2)n1`, for which the GFP response relative to DMSO came to 100%.

Regarding `Nc1cccnc1S(=O)(=O)c1ccccc1`, the GFP response relative to DMSO amounted to 95.2%.

For `O=C(O)CCc1ccc(-c2ccccc2)o1`, the GFP response relative to DMSO was 138%.

Compound `Nc1nc(SCC(=O)Nc2cc(C(F)(F)F)ccc2N2CCOCC2)n[nH]1` returned a GFP response relative to DMSO of 98.3%.

Take `Cc1ncc2c(n1)-c1cc(F)ccc1SC2`: the GFP response relative to DMSO came out at 85.5%.

In turn, `Cc1ccc2c(c1)c(/C=C/c1cc[n+](C)cc1)c(C)n2C` showed a GFP response relative to DMSO of 173%.

For `COc1ccc(CCNC2=C(Cl)C(=O)N(CCc3ccc(OC)c(OC)c3)C2=O)cc1OC`, the GFP response relative to DMSO stood at 100%.

For the compound `Cc1cccc(NC(=S)NCC23C=CC(O2)C2C(=O)N(c4ccc(Cl)cc4)C(=O)C23)c1` (stereo not given), the GFP response relative to DMSO stood at 104%.

As to `O=C(CSc1nnc(-c2ccccn2)n1Cc1ccccc1)N1CCOCC1`, the GFP response relative to DMSO worked out at 105%.

`COc1ccc(-c2nc(-c3ccccc3OC)no2)cc1OC` returned a GFP response relative to DMSO of 104%.
